Results reported in ChEMBL document CHEMBL3580630, “Design and Synthesis of a Screening Library Using the Natural Product Scaffold 3-Chloro-4-hydroxyphenylacetic Acid” (2015).
The source made the active and inactive calls. The rule behind the calls is not given here.

Tests used:
LNCaP [1] = experiment: Cytotoxicity against human LNCAP cells assessed as inhibition of cell proliferation at 10 uM after 72 hrs by Alamar blue assay relative to control; format: functional
Plasmodium falciparum = experiment: Antiparasitic activity against asexual intraerythrocytic stage of Plasmodium falciparum 3D7 assessed as inhibition of parasite replication at 10 uM after 72 hrs by DAPI staining-based microscopic analysis relative to control; format: functional; details: 3D7, 72 h
[2] = tested on: Trypanosoma brucei brucei; experiment: Antiparasitic activity against bloodstream form of Trypanosoma brucei brucei 427 assessed as inhibition of parasite replication at 10 uM after 72 hrs by resazurin assay relative to control; format: functional; details: Trypanosoma brucei, 427, 72 h
PC-3 [3] = experiment: Antilipogenic activity in human PC3 cells assessed as reduction of cellular neutral lipid level at 10 uM after 48 hrs by nile red staining-based fluorescence microscopic analysis relative to control; format: functional, cell-based
Method in brief: (§1)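 Cells were grown 72 h in phenol-red-free RPMI-1640 with 5% CSS, then exposed 48 h to 10 µM compound in 0.3% DMSO. Controls were DMSO alone (negative) and TOFA (positive). Cells were fixed in 4% paraformaldehyde for 20 min on ice, then stained 20 min at room temperature in the dark with 1.0 µg/mL DAPI and 0.25 µg/mL Nile Red in PBS. Imaging was at 10×. Neutral lipids were read in the Cy3 channel and phospholipids in Cy5, as mean fluorescence intensity per cell (~1500 cells/treatment). Statistics used one-way ANOVA with Dunnett's test.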

LNCaP [4] = experiment: Antilipogenic activity in human LNCAP cells assessed as reduction of cellular phospholipid level at 10 uM after 48 hrs by nile red staining-based fluorescence microscopic analysis relative to control; format: functional, cell-based; method in brief: as §1
LNCaP [5] = experiment: Antilipogenic activity in human LNCAP cells assessed as reduction of cellular neutral lipid level at 10 uM after 48 hrs by nile red staining-based fluorescence microscopic analysis relative to control; format: functional, cell-based; method in brief: as §1
PC-3 [6] = experiment: Antilipogenic activity in human PC3 cells assessed as reduction of cellular phospholipid level at 10 uM after 48 hrs by nile red staining-based fluorescence microscopic analysis relative to control; format: functional, cell-based; method in brief: as §1

| SMILES | inhibition at 10 µM (LNCaP [1]) | inhibition at 10 µM (Plasmodium falciparum) | inhibition at 10 µM [2] | Activity (PC-3 [3]) | Activity (LNCaP [4]) | Activity (LNCaP [5]) | Activity (PC-3 [6]) |
| --- | --- | --- | --- | --- | --- | --- | --- |
| O=C(O)Cc1ccc(O)c(Cl)c1 | > 50% | > 50% | > 50% | – | – | – | – |
| O=C(Cc1ccc(O)c(Cl)c1)NCc1ccc(F)cc1 | > 50% | > 50% | > 50% | Active | Active | Active | Active |
| O=C(Cc1ccc(O)c(Cl)c1)NCCc1ccccc1F | > 50% | > 50% | > 50% | – | – | – | – |
| O=C(Cc1ccc(O)c(Cl)c1)NCCc1ccc(Br)cc1 | > 50% | > 50% | > 50% | – | – | – | – |
| O=C(Cc1ccc(O)c(Cl)c1)NCCc1cccc(F)c1 | > 50% | > 50% | > 50% | – | – | – | – |
| O=C(Cc1ccc(O)c(Cl)c1)NCc1ccccc1F | > 50% | > 50% | > 50% | Active | Active | Active | Active |
| O=C(Cc1ccc(O)c(Cl)c1)NCCN1CCOCC1 | > 50% | > 50% | > 50% | – | – | – | – |
| CCCCCCCCCCCCCCOc1ccc(C(=O)O)o1 | – | – | – | Active | inactive | Active | inactive |
| O=C(Cc1ccc(O)c(Cl)c1)NCc1ccccc1 | > 50% | > 50% | > 50% | – | – | – | – |
| CCN(CC)CCCNC(=O)Cc1ccc(O)c(Cl)c1 | > 50% | > 50% | > 50% | – | – | – | – |
| O=C(Cc1ccc(O)c(Cl)c1)NCCc1ccccn1 | > 50% | > 50% | > 50% | – | – | – | – |
| O=C(Cc1ccc(O)c(Cl)c1)NCc1cccc(F)c1 | > 50% | > 50% | > 50% | Active | Active | Active | Active |
| O=C(Cc1ccc(O)c(Cl)c1)NCc1ccc(Br)cc1 | > 50% | > 50% | > 50% | – | – | – | – |
| O=C(Cc1ccc(O)c(Cl)c1)NCCN1CCNCC1 | > 50% | > 50% | > 50% | – | – | – | – |
| O=C(Cc1ccc(O)c(Cl)c1)NCCc1ccc(Cl)cc1 | > 50% | > 50% | > 50% | – | – | – | – |
| CN(C)CCNC(=O)Cc1ccc(O)c(Cl)c1 | > 50% | > 50% | > 50% | – | – | – | – |
| O=C(Cc1ccc(O)c(Cl)c1)NCCc1ccc(F)cc1 | > 50% | > 50% | > 50% | – | – | – | – |
| CN(C)CCCNC(=O)Cc1ccc(O)c(Cl)c1 | > 50% | > 50% | > 50% | – | – | – | – |
| CCN(CC)CCNC(=O)Cc1ccc(O)c(Cl)c1 | > 50% | > 50% | > 50% | – | – | – | – |
| O=C(Cc1ccc(O)c(Cl)c1)NCCc1ccccc1 | > 50% | > 50% | > 50% | – | – | – | – |
| CC(C)CCNC(=O)Cc1ccc(O)c(Cl)c1 | > 50% | > 50% | > 50% | – | – | – | – |
| O=C(Cc1ccc(O)c(Cl)c1)NCc1ccc(Cl)cc1 | > 50% | > 50% | > 50% | – | – | – | – |
| COC(=O)Cc1ccc(O)c(Cl)c1 | > 50% | > 50% | > 50% | – | – | – | – |
